Series [1] addresses TSPO. To be noted: high-affinity TSPO ligand for comparison; cited from earlier work.
The conditions of series [2]: within the first 12 minutes post-administration; cited from earlier work.
Series [3] deals with T1, TSPO (Rattus norvegicus, UniProt P16257). Kind of series: Radioligand displacement of 3H-PK 11195 in C6 glioma cell lysate. The class given is binding. To be noted: for decrease in affinity with respect to parent compound: R2 hydrogen replaced with methyl.
Series [4] addresses T1, TSPO. Kind of series: Biodistribution and specific binding. The class given is in vivo, rats. Put shortly:
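Normal rats received an infusion of the 18F-labelled test compound (radiochemical purity >99%, specific activity >4203 Ci/mmol). Tissues were harvested 60 minutes after infusion, and their radioactivity was counted. Values are expressed as percentage of injected dose per gram of tissue (%ID/g).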

Series [5] can be described thus: Radio-HPLC of radiometabolites in plasma during PET scanning. To be noted: 2, 12, 30, 60, 90 min. The class given is in vivo, rat.
Series [6] relates to C6 glioma. Type of series: in vivo, Wistar rats. Put shortly: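 C6 glioma-bearing Wistar rats were given the 18F-labelled test compound (radiochemical purity >99%) and imaged by 90-minute dynamic microPET. Time-activity curves were drawn for tumor, normal brain and plasma across eight representative studies. Plasma radiometabolites were analysed by radio-HPLC at 2, 12, 30, 60 and 90 min. Brains were processed post mortem for staining and immunohistochemistry.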

Where [7] appears, read: bolus of non-radioactive 6b (10 mg/kg) at 30 minutes, 60-minute assay.

`COc1ccccc1CN(C(C)=O)c1cnccc1Oc1ccccc1` [PBR28, N-(2-methoxybenzyl)-N-(4-phenoxypyridin-3-yl)acetamide]: the inhibition constant (Ki) in series [1] is 4 nM.

With `CCN(CC)C(=O)Cc1c(-c2ccc(OCC[18F])cc2)nn2c(C)cc(C)nc12` [^18F-6a, N,N-diethyl-2-(2-(4-(2-[^18F]fluoroethoxy)phenyl)-5,7-dimethylpyrazolo[1,5-a]pyrimidin-3-yl)acetamide], the metabolism in plasma entry in series [2] is on record as “up to 30%”.

`CCN(CC)C(=O)Cc1c(-c2ccc(OC)cc2)nn2c(C)c(C)c(C)nc12` [Compound 5d]: the “decrease in affinity with respect to parent compound” value in series [3] was “approximately 10 fold”.

`CCc1cc(CC)n2nc(-c3ccc(OCCF)cc3)c(CC(=O)N(CC)CC)c2n1` [Compound 6b, 2-(5,7-diethyl-2-(4-(2-fluoroethoxy)phenyl)pyrazolo[1,5-a]pyrimidin-3-yl)-N,N-diethylacetamide]: in series [3] (TSPO affinity), the “enhancement in affinity compared to 6a (DPA-714)” value amounted to 36 fold.

Consider `CCc1cc(CC)n2nc(-c3ccc(OCC[18F])cc3)c(CC(=O)N(CC)CC)c2n1` [^18F-6b, 2-(5,7-diethyl-2-(4-(2-[^18F]fluoroethoxy)phenyl)pyrazolo[1,5-a]pyrimidin-3-yl)-N,N-diethylacetamide], for which, in series [4] (60 minutes after infusion), the “accumulation in brain, testes, skull, and skeletal muscle” value is on record as “Very minor accumulation”; the “accumulation in spleen, heart, kidney, and lung” value is given as “elevated accumulation”; the “uptake in liver, colon, small bowel, and stomach” value is on record as “Moderate uptake”. In addition, the “radioactivity in whole blood or urine” value in series [4] (60 minutes post-administration) was “very little radio-activity”. Further, in series [4] (setting [7]), the “activity in muscle or liver with displacement” value is listed as “essentially unchanged with displacement”; the “activity in spleen, heart, kidney, and lung with displacement” value was “reduced to background levels”; the “activity in urine with displacement” value is “elevated with displacement”. Also, the “radioactive species detected in plasma” value in series [5] is given as “the only radioactive species detected in plasma at all time points”. Moreover, the “tracer uptake in brain (tumor vs normal brain)” value in series [6] (dynamic PET, 90-minute acquisition) is given as “majority of tracer uptake in the brain was localized to the tumor”. The clearance from plasma entry in series [6] (time-activity curve, 90-minute dynamic acquisition) is listed as “quickly cleared from the plasma”.

For `CCN(CC)C(=O)Cc1c(-c2ccc(OCCF)cc2)nn2c(C)c(C)c(C)nc12` [Compound 6d], the “decrease in affinity with respect to parent compound” value in series [3] was “approximately 10 fold”.

In general, Ki refers to a dissociation constant, usually derived from enzyme kinetics or from competition with a known ligand.

The values above are taken from publication PMC3648642 (Journal of medicinal chemistry, 2013).
